Results as given in ChEMBL document CHEMBL1148248, “Potentiation of cytotoxic drug activity in human tumour cell lines, by amine-substituted 2-arylbenzimidazole-4-carboxamide PARP-1 inhibitors” (Bioorg Med Chem Lett, 2004).

Assays:
[1] = test system: A549; assay: Cytotoxic potentiation factor of temoxolomide in human A549 tumor cell line at 0.4 uM concentration; format: functional
Summary of the method: (§1)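 Exponentially growing cells were exposed to increasing concentrations of cytotoxic drug (temozolomide or topotecan), alone or with PARP-1 inhibitor fixed at 0.4 µM. Drugs were added from DMSO stocks, giving 1% DMSO final. Growth was read by SRB assay and normalised to the 1% DMSO control or to inhibitor alone. PF50 is the ratio of drug GI50 alone to drug GI50 with inhibitor.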

[2] = test system: A549; assay: Compound was evaluated for cytotoxic potentiation factor of topotecan in human A549 tumor cell line at 0.4 uM concentration; format: functional; summary of the method: as §1
[3] = test system: LoVo; assay: Compound was evaluated for cytotoxic potentiation factor of topotecan in human LoVo cancer cell line at 0.4 uM concentration; format: functional; summary of the method: as §1
[4] = molecular target: Poly [ADP-ribose] polymerase 1 (Homo sapiens, UniProt P09874)
Poly [ADP-ribose] polymerase 1, sequence (P09874 whole entry): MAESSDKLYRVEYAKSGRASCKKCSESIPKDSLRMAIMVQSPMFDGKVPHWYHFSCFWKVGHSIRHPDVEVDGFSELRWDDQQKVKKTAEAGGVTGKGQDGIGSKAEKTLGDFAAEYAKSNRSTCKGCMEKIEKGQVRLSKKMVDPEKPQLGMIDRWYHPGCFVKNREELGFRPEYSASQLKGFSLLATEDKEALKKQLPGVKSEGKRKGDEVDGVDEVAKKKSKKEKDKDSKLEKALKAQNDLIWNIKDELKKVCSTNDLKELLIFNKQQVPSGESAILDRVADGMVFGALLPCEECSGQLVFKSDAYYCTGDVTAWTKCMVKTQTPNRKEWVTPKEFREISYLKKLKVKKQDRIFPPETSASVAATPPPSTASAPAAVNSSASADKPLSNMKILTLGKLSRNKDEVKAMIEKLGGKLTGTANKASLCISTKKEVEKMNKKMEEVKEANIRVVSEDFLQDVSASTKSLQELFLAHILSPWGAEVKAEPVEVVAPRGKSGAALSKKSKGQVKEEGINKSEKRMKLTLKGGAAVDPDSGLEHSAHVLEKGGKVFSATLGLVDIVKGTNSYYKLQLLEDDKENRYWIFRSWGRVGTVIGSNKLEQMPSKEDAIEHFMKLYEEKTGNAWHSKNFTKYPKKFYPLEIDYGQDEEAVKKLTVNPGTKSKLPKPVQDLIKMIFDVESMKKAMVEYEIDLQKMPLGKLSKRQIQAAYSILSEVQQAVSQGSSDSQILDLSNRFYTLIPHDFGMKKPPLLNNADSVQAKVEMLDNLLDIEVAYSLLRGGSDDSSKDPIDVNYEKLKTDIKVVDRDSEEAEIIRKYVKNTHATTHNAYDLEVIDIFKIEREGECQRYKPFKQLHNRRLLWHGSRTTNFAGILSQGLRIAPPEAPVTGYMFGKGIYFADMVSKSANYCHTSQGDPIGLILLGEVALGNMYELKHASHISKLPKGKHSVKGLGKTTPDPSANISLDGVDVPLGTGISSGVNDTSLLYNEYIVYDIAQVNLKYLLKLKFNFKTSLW

[5] = test system: LoVo; assay: Cytotoxic potentiation factor of temoxolomide in human LoVo cancer cell line at 0.4 uM concentration; format: functional; summary of the method: as §1

Row | Ki [4] | SMILES | PF50 [1] | PF50 [2] | PF50 [3] | PF50 [5]
1 | 12 nM | NC(=O)c1cccc2[nH]c(-c3ccc(CN4CCOCC4)cc3)nc12 | – | – | – | –
2 | 4.5 nM | NC(=O)c1cccc2[nH]c(-c3ccc(CN(CCO)CCO)cc3)nc12 | – | – | – | –
3 | 10.2 nM | NC(=O)c1cccc2[nH]c(-c3cccc(CN4CCCC4)c3)nc12 | – | – | 1.1 | 1.7
4 | 4.5 nM | CN(C)Cc1ccc(-c2nc3c(C(N)=O)cccc3[nH]2)cc1 | 1.6 | 1.9 | 1.7 | 4
5 | 272 nM | NC(=O)c1cccc2[nH]c(-c3cccc(CN(CCO)CCO)c3)nc12 | 1.1 | 1.1 | – | –
6 | 5.6 nM | CN(C)Cc1cccc(-c2nc3c(C(N)=O)cccc3[nH]2)c1 | – | – | 1.4 | 1.7

Row | SMILES | Ki [4] | PF50 [1] | PF50 [2] | PF50 [3] | PF50 [5]
7 | NC(=O)c1cccc2[nH]c(-c3ccc(CN4CCCC4)cc3)nc12 | 5.9 nM | 1.5 | 1.8 | 1.5 | 5.2
8 | CN1CCN(Cc2cccc(-c3nc4c(C(N)=O)cccc4[nH]3)c2)CC1 | 9.8 nM | – | – | – | –
9 | NC(=O)c1cccc2[nH]c(-c3ccc(CN4CCCCC4)cc3)nc12 | 7.2 nM | – | – | – | –
10 | NC(=O)c1cccc2[nH]c(-c3cccc(CN4CCOCC4)c3)nc12 | 31 nM | – | – | – | –
11 | CN1CCN(Cc2ccc(-c3nc4c(C(N)=O)cccc4[nH]3)cc2)CC1 | 8.7 nM | – | – | – | –
